Values after ≈ are worked out from the molar mass of the structure shown. Active and inactive are the calls of the source. The rule behind the calls is not given here.
Assays:
NB-4 [1] = assay: Cell cycle arrest in human NB4 cells at 50 to 10000 nM after 24 hrs by propidium iodide staining-based flow cytometric analysis; type: functional
Outline: (§1)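 NB4 cultured at 37 °C, 5% CO2 in RPMI-1640 with 10% heat-inactivated FBS. Treated at 50 and 100 nM, 1 and 10 μM for 24 h. Cells fixed/permeabilized in 70% ethanol overnight at 4 °C, then given RNase and 20 μg/ml PI for 30 min. Doublets excluded, 20,000 events per sample; cell-cycle phase distribution analysed.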

[2] = Cytotoxicity against human A2780AD cells after 48 hrs by MTT assay; type: functional, cell-based
Outline: (§2)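 Cells seeded at 12,000 to 17,000 per well depending on line, incubated overnight, then given serial dilutions of ligand for 48 h. MTT at 2.5 mg/mL added for 4 h at 37 °C, formazan solubilized overnight (10% SDS, 45% dimethylformamide, pH 5.5), absorbance read at 595/690 nm. IC50 from log-dose response curves; mean ± SE of three independent assays.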

A2780 = assay: Cytotoxicity against human A2780 cells after 48 hrs by MTT assay; type: functional, cell-based; details: A2780, 48 h; outline: as §2
NB-4 [3] = assay: Induction of differentiation in human NB4 cells at 500 nM after 24 hrs in presence of ATRA by CD11c staining-based flow cytometric analysis; type: functional, cell-based
Outline: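 NB4 exposed to 0.5 μM compound together with 1 μM ATRA for 24 h. Cells stained with PE-conjugated CD11c (mouse IgG1-PE control) for 1 h at 4 °C in the dark, washed, resuspended in PBS with propidium iodide (0.25 μg/mL), then analysed by flow cytometry. Biological triplicates, mean ± S.E.M.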

[4] = Apparent solubility of compound in sodium phosphate buffer at 15 uM after 20 mins; type: physicochemical
Tubulin (Homo sapiens) [5] = molecular target: T1, Tubulin (Homo sapiens) (UniProt P68371+Q9H4B7+P0DPH7+P68366+Q13509+Q71U36+P04350+Q3ZCM7+P07437+P68363+Q9BQE3+Q6PEY2+Q13885+Q9BVA1+Q9BUF5); assay: Displacement of podophyllotoxin from tubulin (unknown origin) by ultracentrifugation method; type: protein-complex assay
NB-4 [6] = assay: Cell cycle arrest in human NB4 cells assessed as accumulation of cells at G1 phase after 24 hrs by propidium iodide staining-based flow cytometric analysis; type: functional; outline: as §1
[7] = Ratio of IC50 for human A2780AD cells to IC50 for human A2780 cells; type: functional
Outline: (§3)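 Relative resistance: IC50 in the P-gp overexpressing resistant line divided by IC50 in the parental line. Both IC50s came from the 48 h MTT assay (serial dilutions, absorbance at 595/690 nm, log-dose response curves, three independent assays).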

HL-60 [8] = assay: Cell cycle arrest in human HL60 cells assessed as accumulation of cells at G2/M phase at 10 uM after 24 hrs by propidium iodide staining-based flow cytometric analysis; type: functional
Outline: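 HL-60 exposed to 10 μM for 24 h, vehicle 0.1% DMSO. Cells plated at 2×10^5 cells/mL, stained in PBS with 0.1% sodium citrate, 0.1% NP40 and propidium iodide for 30 min at room temperature in the dark. DNA content by flow cytometry; G2/M fraction reported.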

[9] = Ratio of IC50 for mouse NIH/3T3 cells harboring MDR G185 to IC50 for mouse NIH/3T3 cells; outline: as §3
HL-60 [10] = assay: Induction of autophagy in human HL60 cells assessed as […] in LC3B-2 levels at 10 uM after 16 hrs in presence of lysosomal inhibitor chloroquine by immunoblot analysis; type: functional, cell-based
Outline: (§4)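 HL-60 in serum-supplemented RPMI 1640, or starved in Earle's Balanced Salts for 15 min beforehand, then treated with 10 μM compound with or without 40 μM chloroquine for 1 h 45 min or 16 h. LC3B-II measured by immunoblot, densitometry normalized to actin, three independent experiments, Student's T-test.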

HL-60 [11] = assay: Induction of autophagy in serum starved human HL60 cells assessed as increase in LC3B-2 levels at 10 uM after 105 mins in presence of lysosomal inhibitor chloroquine by immunoblot analysis; type: functional, cell-based; outline: as §4
HL-60 [12] = assay: Induction of autophagy in serum starved human HL60 cells assessed as increase in LC3B-2 levels at 10 uM after 105 mins by immunoblot analysis; type: functional, cell-based; outline: as §4
NIH3T3 [13] = assay: Cytotoxicity against mouse NIH/3T3 cells harboring MDR G185 after 48 hrs by MTT assay; type: functional, cell-based; details: NIH3T3, 48 h; outline: as §2
NB-4 [14] = assay: Cell cycle arrest in human NB4 cells assessed as accumulation of cells at G2/M phase at 50 to 10000 nM after 24 hrs by propidium iodide staining-based flow cytometric analysis; type: functional; outline: as §1
Tubulin (Homo sapiens) [15] = molecular target: T1, Tubulin (Homo sapiens); assay: Binding affinity to tubulin (unknown origin) by analytical ultracentrifugation
NIH3T3 [16] = assay: Cytotoxicity against mouse NIH/3T3 cells after 48 hrs by MTT assay; type: cell-based; details: NIH3T3, 48 h; outline: as §2
Tubulin (Homo sapiens) [17] = molecular target: T1, Tubulin (Homo sapiens); assay: Inhibition of tubulin (unknown origin) polymerization at 27.5 uM measured over 70 mins by turbidity method; type: protein-complex assay
Outline: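 Tubulin at 25 µM in GAB buffer (10 mM sodium phosphate, 30% glycerol, 1 mM EGTA, 6 mM MgCl2, 1 mM GTP, pH 6.7) with 27.5 µM compound or DMSO vehicle. Turbidity is read at 355 nm for 70 min at 37 °C. Data are normalized to the initial stable absorbance plateau to correct for compound absorbance.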

SCC-4 [18] = assay: Cytotoxicity against human SCC4 cells after 48 hrs by MTT assay; type: functional, cell-based; details: SCC-4, 48 h
Outline: (§5)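 Cells (NCI-H929 in RPMI-1640 GlutaMAX; SCC4 in DMEM GlutaMAX; 10% FBS, 37 °C, 5% CO2) treated with increasing concentrations for 48 h. IC50 is the mean of three independent experiments.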

SCC-4 [19] = assay: Induction of apoptosis in human SCC4 cells at 50 uM after 48 hrs by Annexin V/propidium iodide staining-based flow cytometric analysis relative to control; type: functional
Outline: (§6)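 Seeding density: NCI-H929 and Ca9.22 at 30×10^4 cells/mL, SCC4 at 15×10^4 cells/mL. Cells exposed 48 h to compound (500 nM; 50 μM in SCC4 for one compound) or vehicle (1% EtOH v/v). Annexin V/PI staining, flow cytometry, 10,000 cells gated on vehicle-treated cells. Three independent experiments, mean ± S.E.M, T-test.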

Ca9-22 [20] = assay: Cytotoxicity against human Ca9-22 cells after 48 hrs by MTT assay; type: functional, cell-based; details: Ca9-22, 48 h
Ca9-22 [21] = assay: Induction of apoptosis in human Ca9-22 cells at 500 nM after 48 hrs by Annexin V/propidium iodide staining-based flow cytometric analysis relative to control; type: functional, cell-based; outline: as §6
Ca9-22 [22] = assay: Cytotoxicity against human Ca9-22 cells after 24 hrs by MTT assay; type: functional, cell-based; details: Ca9-22, 24 h
Ca9-22 [23] = assay: Cytotoxicity against human Ca9-22 cells after 72 hrs by MTT assay; type: functional, cell-based; details: Ca9-22, 72 h
NCI-H929 [24] = assay: Cytotoxicity against human NCI-H929 cells after 48 hrs by MTT assay; type: functional, cell-based; details: NCI-H929, 48 h; outline: as §5
B16-F10 = assay: Cytotoxicity against mouse B16F10 cells assessed as reduction in cell survival at 0.1 to 10 uM after 18 hrs by MTT assay; type: functional, cell-based
Outline: (§7)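 Seeded at 2,500 cells/well in medium with 10% serum. After adhesion, exposed to 0.1, 1 and 10 μM in medium with 5% serum for 18 h. Medium then replaced with fresh medium containing 1.2 mM MTT for 4 h; formazan dissolved in DMSO, absorbance at 540 nm. Results given as % of basal response.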

HCC827 [25] = assay: Cytotoxicity against human HCC827 cells assessed as reduction in cell survival at 0.1 to 10 uM after 50 to 60 hrs by MTT assay; type: functional, cell-based
B16-F1 = assay: Cytotoxicity against mouse B16-F1 cells assessed as reduction in cell survival at 0.1 to 10 uM after 18 hrs by MTT assay; type: functional, cell-based; outline: as §7
PC-9 [26] = assay: Induction of apoptosis in human PC9 cells assessed as increase in caspase-3 expression at 10 uM after 18 hrs by Western blot analysis; type: functional, cell-based
Outline: (§8)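 PC9 and HCC827 maintained in DMEM with 10% FBS, then exposed to 10 μM compound for 18 h in 5% serum. Caspase 3 activation and cell cycle proteins examined by western blot.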

PC-9 [27] = assay: Cytotoxicity against human PC9 cells assessed as reduction in cell survival at 0.1 to 10 uM after 18 hrs by MTT assay; type: functional, cell-based; outline: as §7
HL-60 [28] = assay: Induction of autophagy in human HL60 cells assessed as increase in LC3B-2 levels at 10 uM after 105 mins in presence of lysosomal inhibitor chloroquine by immunoblot analysis; type: functional, cell-based; outline: as §4
HCC827 [29] = assay: Induction of apoptosis in human HCC827 cells assessed as reduction in cyclin D1 expression at 10 uM after 18 hrs by Western blot analysis; type: functional, cell-based; outline: as §8
[30] = Solubility of compound in pH 3 aqueous solution after 12 hrs by HPLC analysis; type: physicochemical
A549 = assay: Cytotoxicity against human A549 cells assessed as reduction in cell survival at 0.1 to 10 uM after 18 hrs by MTT assay; type: functional, cell-based; outline: as §7
[31] = Solubility of compound in pH 7.4 aqueous solution after 12 hrs by HPLC analysis; type: physicochemical
Outline: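 Water solubility at pH 7.4 measured by HPLC analysis.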

PC-9 [32] = assay: Induction of apoptosis in human PC9 cells assessed as increase in p21 expression at 10 uM after 18 hrs by Western blot analysis; type: functional, cell-based; outline: as §8
SCC-4 [33] = assay: Induction of apoptosis in human SCC4 cells at 500 nM after 48 hrs by Annexin V/propidium iodide staining-based flow cytometric analysis relative to control; type: functional; outline: as §6
HCC827 [34] = assay: Cytotoxicity against human HCC827 cells assessed as reduction in cell survival at 0.1 to 10 uM after 18 hrs by MTT assay; type: functional, cell-based; outline: as §7
PC-9 [35] = assay: Induction of apoptosis in human PC9 cells assessed as reduction in cyclin D1 expression at 10 uM after 18 hrs by Western blot analysis; type: functional, cell-based; outline: as §8
HCC827 [36] = assay: Induction of apoptosis in human HCC827 cells assessed as increase in caspase-3 expression at 10 uM after 18 hrs by Western blot analysis; type: functional, cell-based; outline: as §8
HCC827 [37] = assay: Induction of apoptosis in human HCC827 cells assessed as increase in p21 expression at 10 uM after 18 hrs by Western blot analysis; type: functional, cell-based; outline: as §8
NCI-H929 [38] = assay: Induction of apoptosis in human NCI-H929 cells at 500 nM after 48 hrs by Annexin V/propidium iodide staining-based flow cytometric analysis relative to control; type: functional; outline: as §6

## CC(=O)OC1=C(c2ccc3c(c2)OCO3)Oc2cc3ccccc3cc2-n2cccc21
NB-4 [1]
  Activity: inactive
[2]
  IC50: 7100 nM
A2780
  IC50: 2050 nM
NB-4 [3]
  Activity: Active
[4]
  solubility at 20 min, 15 µM: 0.14 µM (≈ 0.0576 µg/mL)
Tubulin (Homo sapiens) [5]
  inhibition: Active
NB-4 [6]
  Activity: Dose-dependent effect
[7]
  Ratio IC50: 3.46
HL-60 [8]
  Activity: Active
[9]
  Ratio IC50: 0.73
HL-60 [10]
  Activity: Active
HL-60 [11]
  Activity: Active
HL-60 [12]
  Activity: Active
NIH3T3 [13]
  IC50: 2040 nM
NB-4 [14]
  Activity: Active
Tubulin (Homo sapiens) [15]
  Kb: 2 ×10⁷ /M
NIH3T3 [16]
  IC50: 2780 nM
Tubulin (Homo sapiens) [17]
  inhibition: Active

## CC(=O)OC1=C(c2ccccc2-c2ccccc2)Oc2ccccc2-n2cccc21
SCC-4 [18]
  IC50: 9370 nM
SCC-4 [19]
  Activity: >40%
Ca9-22 [20]
  IC50: 6300 nM
Ca9-22 [21]
  Activity: inactive
Ca9-22 [22]
  IC50: 8000 nM
Ca9-22 [23]
  IC50: 4500 nM
NCI-H929 [24]
  IC50: > 50000 nM

## CC(=O)OC1=C(c2cccc3ccccc23)Oc2cc3ccccc3cc2-n2cccc21
B16-F10
  Activity: Active
HCC827 [25]
  Activity: inactive
B16-F1
  Activity: Active
[2]
  IC50: 240 nM
A2780
  IC50: 249 nM
SCC-4 [18]
  IC50: 160 nM
PC-9 [26]
  Activity: Active
[4]
  solubility at 20 min, 15 µM: 0.62 µM (≈ 0.259 µg/mL)
PC-9 [27]
  Activity: Active
HL-60 [28]
  Activity: Active
HCC827 [29]
  Activity: Active
NB-4 [6]
  Activity: Dose-dependent effect
[30]
  solubility at 12 h: 29.4 µM (≈ 12.3 µg/mL)
[7]
  Ratio IC50: 0.96
Ca9-22 [20]
  IC50: 170 nM
A549
  Activity: Active
[31]
  solubility at 12 h: 26 µM (≈ 10.9 µg/mL)
PC-9 [32]
  Activity: Active
HL-60 [8]
  Activity: Active
[9]
  Ratio IC50: 2.42
SCC-4 [33]
  Activity: >40%
HCC827 [34]
  Activity: Active
PC-9 [35]
  Activity: Active
Ca9-22 [22]
  IC50: 210 nM
HL-60 [12]
  Activity: Active
NIH3T3 [13]
  IC50: 306 nM
HCC827 [36]
  Activity: Active
Tubulin (Homo sapiens) [15]
  Kb: 4.4 ×10⁷ /M
NIH3T3 [16]
  IC50: 126 nM
Tubulin (Homo sapiens) [17]
  inhibition: Active
HCC827 [37]
  Activity: Active
NCI-H929 [38]
  Activity: >40%
Ca9-22 [23]
  IC50: 83 nM
NCI-H929 [24]
  IC50: 376 nM

Source: ChEMBL document CHEMBL4382230, “Structure-activity relationships, biological evaluation and structural studies of novel pyrrolonaphthoxazepines as antitumor agents” (Eur J Med Chem, 2019)
